Reference: ChEMBL document CHEMBL4689842, “EUbOPEN Chemogenomics Library wave 1” (2021)
“And” between values parts separate entries of the source, which are not always exact repeats. Equal entries are not always repeated.

System: Fibroblast
Assay: Multiplex assay against human fibroblast
Type: toxicity, cell-based
Conditions: 10 µM, compound concentration 10 uM
Procedure, shortened: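 On a CQ1 microscope at 37°C and 5% CO2, live cells were imaged after compound addition. They had been stained at seeding with Hoechst33342, BioTracker Green Microtubule Cytoskeleton Dye, MitoTracker Red and Annexin V Alexa Fluor 680. CellPathfinder machine-learning gating assigned cells to Hoechst high-intensity objects or normal cells, normal cells to healthy, pyknosed or fragmented nuclei, and pyknosed cells to mitotic or apoptotic. Tubulin, mitochondrial-mass and membrane-permeability phenotypes are per cents of healthy-nucleus cells.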

CCN(CC)S(=O)(=O)Nc1cccc(-c2ccc3c(NC(=O)C4CC4)n[nH]c3c2)c1
Population Apoptotic (%) (12 h, replicate 1): 81% | Population Fragmented Nuclei (%) (12 h, replicate 1): 23% and 19% | Population Healthy Nuclei (%) (12 h, replicate 1): 64% and 56% | Population Hoechst High Intensity Objects (%) (12 h, replicate 1): 13% and 11% | Population Membrane Permeable-Phenotype (%) (12 h, replicate 1): 9% and 5% | Population Mitochondria Different-Phenotype (%) (12 h, replicate 1): 2% and 6% | Population Mitotic Cells (%) (12 h, replicate 1): 18% | Population Normal (%) (12 h, replicate 1): 86% and 88% | Population Pyknosed Nuclei (%) (12 h, replicate 1): 11% and 23% | Population Tubulin-Different-Phenotype (%) (12 h, replicate 1): 5% and 7% | Total Cell Count (12 h, replicate 1): 220 and 309 | Population Apoptotic (%) (12 h, replicate 2): 66% and 40% | Population Fragmented Nuclei (%) (12 h, replicate 2): 72% and 55% | Population Healthy Nuclei (%) (12 h, replicate 2): 17% and 34% | Population Hoechst High Intensity Objects (%) (12 h, replicate 2): 48% and 35% | Population Membrane Permeable-Phenotype (%) (12 h, replicate 2): 20% and 11% | Population Mitotic Cells (%) (12 h, replicate 2): 33% and 60% | Population Normal (%) (12 h, replicate 2): 51% and 65% | Population Pyknosed Nuclei (%) (12 h, replicate 2): 10% and 9% | Population Tubulin-Different-Phenotype (%) (12 h, replicate 2): 20% and 11% | Total Cell Count (12 h, replicate 2): 56 and 80 | Population Apoptotic (%) (24 h, replicate 1): 77% and 62% | Population Fragmented Nuclei (%) (24 h, replicate 1): 22% and 19% | Population Healthy Nuclei (%) (24 h, replicate 1): 66% and 62% | Population Hoechst High Intensity Objects (%) (24 h, replicate 1): 13% and 11% | Population Membrane Permeable-Phenotype (%) (24 h, replicate 1): 6% and 4% | Population Mitochondria Different-Phenotype (%) (24 h, replicate 1): 0% and 8% | Population Mitotic Cells (%) (24 h, replicate 1): 22% and 38% | Population Normal (%) (24 h, replicate 1): 86% and 88% | Population Pyknosed Nuclei (%) (24 h, replicate 1): 10% and 18% | Population Tubulin-Different-Phenotype (%) (24 h, replicate 1): 0% and 11% | Total Cell Count (24 h, replicate 1): 238 and 311 | Population Fragmented Nuclei (%) (24 h, replicate 2): 51% and 63% | Population Healthy Nuclei (%) (24 h, replicate 2): 35% and 23% | Population Hoechst High Intensity Objects (%) (24 h, replicate 2): 31% and 42% | Population Membrane Permeable-Phenotype (%) (24 h, replicate 2): 10% and 28% | Population Normal (%) (24 h, replicate 2): 68% and 57% | Population Pyknosed Nuclei (%) (24 h, replicate 2): 12% and 13% | Total Cell Count (24 h, replicate 2): 79 and 52
